Data set [1] is described as follows: Drug distribution in human HeLa cells assessed as fluorescence in mitochondria at 10 uM incubated for 1 to 3 hrs by MitoTracker Deep Red staining based confocal laser scanning microscopy. The data set is classed as ADME. As to conditions: time 1-3 hrs. The method in brief:
(§1)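 HeLa cells seeded 20,000/well on chambered coverslips and grown 24 h. Compound diluted 1,000-fold from DMSO stock into complete medium (0.1% DMSO) and given at 37 °C, then co-imaged with MitoTracker Deep Red or LysoTracker Red. Live-cell confocal imaging with 63X oil objective, without washing.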

The nature of data set [2]: Stability in human Jurkat lymphocytes assessed as half life in mitochondria at 10 uM incubated for 1 hrs by flow cytometry. It is filed as ADME. In general terms: Flow cytometry measures light scatter and fluorescence of single cells or particles in a stream.
Data set [3] in a line: Cytotoxicity against human Jurkat cells assessed as reduction in cell viability incubated for 48 hrs by flow cytometry. The data set is classed as toxicity, cell-based.
Data set [4] in a line: Cytotoxicity against human HeLa cells assessed as reduction in cell viability incubated for 48 hrs by flow cytometry. It is filed as toxicity, cell-based.
Data set [5] can be described thus: Stability of compound in ethanol at 5 uM incubated for 1 hrs by fluorescence spectroscopy. It is filed as physicochemical.
Data set [6] can be described thus: Drug distribution in human HeLa cells assessed as fluorescence in mitochondria at 2 uM incubated for 1 hrs by confocal laser scanning microscopy. It is filed as ADME.
Data set [7] relates to HeLa. Briefly: Induction of reactive oxygen species generation in human HeLa cells assessed as increase in ROS level at 2 uM incubated for 1 hr in presence of dihydroethidium by confocal microscopy. It is filed as functional, cell-based. Put shortly: (§2)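 HeLa cells seeded 20,000/well and grown 16 h. Pyronin 2 μM for 1 h at 37 °C, then DHE 5 μM for 1 h, then two washes with complete medium. Irradiation was 488 nm laser scanning at 25% power. ROIs drawn around nuclei to give mean ethidium fluorescence. Antimycin A 20 μM served as positive control; DHE-only cells were irradiated 1 or 2 min.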

Data set [8] relates to HeLa. Briefly: Induction of mitochondrial membrane potential depolarization in human HeLa cells assessed as fluorescence in nucleoli at 10 uM preincubated for 60 mins followed by CCCP treatment and measured after 5 mins by MitoTracker Deep Red and LysoTracker red staining based confocal laser scanning microscopy. The data set is classed as functional, cell-based. As to conditions: time 65.0 min. Put shortly:
(§3)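 Live HeLa cells seeded 20,000/well and grown 24 h, then loaded with probe 10 μM for 1 h at 37 °C (0.1% DMSO). Then either irradiated at 488 nm for 60 s or given CCCP 10 μM for 5 min. Unwashed cells imaged by confocal (Ex. 488 nm, Em. 500–600 nm) and DIC.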

For data set [9], the system named is HeLa. Briefly: Induction of reactive oxygen species generation in human HeLa cells assessed as fold increase in ROS level by measuring nuclear fluorescence at 2 uM incubated for 60 mins followed by blue-light irradiation for 1 mins in presence of dihydroethidium by confocal microscopy. It is filed as functional. As to conditions: time 61 min, 1.017 h. The method in brief: as §2

For data set [10], the system named is HeLa. The data set is described as follows: Induction of mitochondrial membrane potential depolarization in human HeLa cells assessed as diffuse fluorescence from mitochondria to cytoplasm and nucleus at 10 uM incubated for 1 hrs in presence of blue-light irradiation by MitoTracker Deep red and LysoTracker red staining based confocal laser scanning microscopy. The data set is classed as functional, cell-based. Put shortly: as §3

The target in the next data set is Albumin (Bos taurus, UniProt P02769). The data set is described as follows: Stability of the compound assessed as bovine serum albumin mediated drug degradation at 10 uM incubated for 1 hrs followed by blue-light irradiation for 10 mins by fluorescence spectroscopy. As to conditions: cattle, 1.167 h, time 70 min. It is filed as ADME.
A short description of data set [11]: Stability of the compound assessed as bovine serum albumin mediated drug degradation at 10 uM incubated for 1 hrs by fluorescence spectroscopy. The data set is classed as ADME. The settings on record: cattle.
Data set [12] concerns HeLa. Briefly: Induction of mitochondrial membrane potential depolarization in human HeLa cells assessed as fluorescence in nucleoli at 10 uM incubated for 60 mins followed by blue-light irradiation for 60 sec by MitoTracker Deep Red staining based confocal laser scanning microscopy. It is filed as functional, cell-based. The settings on record: time 61.0 min. The method in brief:
as §3

In data set [13] the test system is HeLa. Briefly: Induction of reactive oxygen species generation in human HeLa cells assessed as fold increase in ROS level by measuring nuclear fluorescence at 2 uM incubated for 60 mins followed by blue-light irradiation for 2 mins by confocal microscopy. The data set is classed as functional. The settings on record: time 62 min, 1.033 h. The method in brief: as §2

The subject of data set [14] is HeLa. The data set is described as follows: Induction of reactive oxygen species generation in human HeLa cells assessed as increase in ROS level at 20 uM incubated for 1 hr in presence of dihydroethidium by confocal microscopy. The data set is classed as functional, cell-based. The method in brief: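 HeLa cells were seeded at 20,000 per well in chambered coverslips and grown 16 h before treatment at 37 °C. Dihydroethidium (5 µM) was then added for 1 h, and cells were washed twice with complete medium. Confocal imaging followed. Ethidium signal was quantified as mean fluorescence in regions of interest drawn around nuclei.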

Data set [15] in a line: Drug distribution in human HeLa cells assessed as fluorescence in lysosome at 10 uM incubated for 1 to 3 hrs by LysoTracker red staining based confocal laser scanning microscopy. The settings on record: time 1-3 hrs. It is filed as ADME, cell-based. The method in brief:
as §1

Active and inactive are the calls of the source. The calls are words filed in the database; no cut-off is given here.

Albumin, sequence (P02769 whole entry): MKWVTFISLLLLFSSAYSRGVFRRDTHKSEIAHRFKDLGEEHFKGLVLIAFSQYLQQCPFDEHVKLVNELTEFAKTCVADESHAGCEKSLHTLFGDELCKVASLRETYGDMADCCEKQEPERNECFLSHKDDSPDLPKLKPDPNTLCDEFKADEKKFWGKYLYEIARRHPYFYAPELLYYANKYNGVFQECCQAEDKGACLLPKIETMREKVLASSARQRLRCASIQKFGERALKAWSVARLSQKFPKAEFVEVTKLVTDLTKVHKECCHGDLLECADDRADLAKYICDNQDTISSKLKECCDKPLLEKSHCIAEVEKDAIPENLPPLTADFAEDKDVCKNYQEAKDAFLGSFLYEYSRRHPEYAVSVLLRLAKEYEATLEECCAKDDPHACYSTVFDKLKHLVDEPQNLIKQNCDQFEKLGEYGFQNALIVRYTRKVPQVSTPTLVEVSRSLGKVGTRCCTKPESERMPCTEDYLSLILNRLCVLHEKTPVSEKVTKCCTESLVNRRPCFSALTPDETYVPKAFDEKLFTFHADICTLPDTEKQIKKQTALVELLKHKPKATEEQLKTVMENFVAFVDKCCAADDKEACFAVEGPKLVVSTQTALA

Usually half-life stands for how long it takes for the measured level to halve. As usually defined, the IC50 is the concentration at which inhibition is half-maximal. As to `O=C([O-])C(F)(F)F.c1cc(=[N+]2CCC2)cc2oc3cc(N4CCC4)ccc3cc1-2`, the Drug uptake entry in data set [1] was “Active”. Further, in data set [2], the half-life at 10 µM was 30 min. Further, the IC50 at 48 h in [3] was 200 nM; in [4] it was 3 µM. In addition, the Stability result in [5] is given as “Stable”.

As to `COC(=O)c1ccccc1-c1c2ccc(=N)cc-2oc2cc(N)ccc12.Cl` [RHODAMINE123], in data set [2], the half-life at 10 µM is above 1000 min.

`CCN(CC)c1ccc2cc3ccc(N(CC)CC)cc3[o+]c2c1.[Cl-]`: the outcome in [6] was Active. Also, the outcome with HeLa [7] was Active. For the same molecule, in data set [2], the half-life at 10 µM stood at 6 min. Besides, the results for the IC50 at 48 h in data set [3] and in data set [4] were 100 nM and 2 µM, respectively. For the same molecule, in data set [5], the Stability result was “Stable”.

Turning to `CCN(CC)c1cc2oc3cc(N(CC)CC)c(F)cc3c(=O)c2cc1F`, the half-life at 10 µM in data set [2] was found to be 5 min. The figures for the IC50 at 48 h in [3] and in data set [4] were 17000 nM and 51 µM, respectively.

`CCN(CC)c1cc2oc3cc(=[N+](CC)CC)c(F)cc-3cc2cc1F.O=C([O-])C(F)(F)F`: in [6], the outcome was Active. In addition, the Drug uptake result in [1] is listed as “Active”. Further, the result in the data set with HeLa [7], in the data set on HeLa [8], with HeLa [10] and in the data set on HeLa [12] was Active. Further, the half-life at 10 µM in [2] was 12 min. For the same molecule, the “fold change (FC)” value with HeLa [9] was determined as 1.5; with HeLa [13], 2.7. The IC50 at 48 h was found to be 1000 nM in [3] and 9 µM in [4]. Moreover, the Stability entry is reported as “Unstable” on Albumin, “Unstable” in [11] and “Stable” in data set [5].

For `CCCCCC[C@H]1C(=O)O[C@H](C)[C@H](NC(=O)c2cccc(NC=O)c2O)C(=O)O[C@@H](C)[C@@H]1OC(=O)CC(C)C`, the result in the data set with HeLa [14] was Active.

On to `CCNc1c2cc(F)c(=[N+](CC)CC)cc-2oc2cc(N(CC)CC)c(F)cc12.O=C([O-])C(F)(F)F`, for which the Drug uptake result in data set [1] and in data set [15] was “Active” each time. Besides, the half-life at 10 µM in data set [2] is 60 min. The IC50 at 48 h is 800 nM in data set [3] and 3 µM in data set [4].

Consider `Fc1cc2cc3cc(F)c(=[N+]4CCC4)cc-3oc2cc1N1CCC1.O=C([O-])C(F)(F)F`, for which the half-life at 10 µM in [2] came out at 15 min. Besides, the 50% inhibitory concentration (IC50) at 48 h in data set [3] worked out at 900 nM; in data set [4], 15 µM. The Stability entry in data set [5] is “Stable”.

Values taken from ChEMBL document CHEMBL5107970, “Synthesis of a fluorinated pyronin that enables blue light to rapidly depolarize mitochondria” (RSC Med Chem, 2022).
